Results gathered from unrelated publications.
Compare with care: the assays were run in different laboratories.
Read-out: cell growth or viability

O=C(O)c1ccc(NCc2ccc(Cl)cc2)cc1
IC50 (NCI-H69; resazurin; 72 h): > 100000 nM

CC(C)(C)c1cnc(CSc2cnc(NC(=O)C3CCN(C(=O)CCCCCCCN4Cc5cc6c(cc5C4)C(=O)N(C4CCC(=O)NC4=O)C6=O)CC3)s2)o1 (stereo not drawn)
IC50 (TC-71; MTT; 72 h): 8.52 nM

Cc1cc2c(C(N)=O)cccc2n1-c1nc2c(c(NCc3ccccn3)n1)CCCN2
IC50 (RPMI-8226; ATP luminescence; 72 h): 1400 nM

O=C(O)c1ccc(NCc2ccccc2)cc1
IC50 (NCI-H69; resazurin; 72 h): > 100000 nM

Cc1cc2c(C(N)=O)nccc2n1-c1nc2c(c(NCc3ccccc3)n1)CCCN2
IC50 (RPMI-8226; ATP luminescence; 72 h): 4900 nM

COc1ccc(CNc2ccc(C(=O)O)cc2)cc1OC
IC50 (NCI-H69; resazurin; 72 h): > 100000 nM

Cc1cc2c(C(N)=O)cccc2n1-c1nc(NCc2ccccc2)c2c(n1)NC(C)CC2 (stereo not drawn)
IC50 (RPMI-8226; ATP luminescence; 72 h): 1300 nM

CC(C)(C)c1cnc(CSc2cnc(NC(=O)C3CCN(C(=O)CCCCCCCCCCN4Cc5cc6c(cc5C4)C(=O)N(C4CCC(=O)NC4=O)C6=O)CC3)s2)o1 (stereo not drawn)
IC50 (TC-71; MTT; 72 h): 71.8 nM

Cc1cc2c(C(N)=O)cccc2n1-c1nc2c(c(NCc3cccnc3)n1)CCCN2
IC50 (RPMI-8226; ATP luminescence; 72 h): 2000 nM

COc1cccc2c1C(=O)c1c(O)c3c(c(O)c1C2=O)C[C@@](O)(C(=O)CO)C[C@@H]3O[C@H]1C[C@H](N)[C@H](O)[C@H](C)O1
IC50 (ACHN; MTT; 24 h): 36100 nM

O=C(O)c1ccc(NCc2cccc(O)c2)cc1
IC50 (NCI-H69; resazurin; 72 h): > 100000 nM

CC(C)(C)NS(=O)(=O)c1cccc(C(=O)N2CC3(CCC4(CC4)CC3)c3cc(NS(C)(=O)=O)ccc32)c1
IC50 (OVCAR-3; 7 days): 11 nM

Cc1cc2c(C(N)=O)cccc2n1-c1nc2c(c(OCc3ccccc3)n1)CCCN2
IC50 (RPMI-8226; ATP luminescence; 72 h): 4500 nM

CC(C)(C)c1cnc(CSc2cnc(NC(=O)C3CCN(C(=O)CCOCCN4Cc5cc6c(cc5C4)C(=O)N(C4CCC(=O)NC4=O)C6=O)CC3)s2)o1 (stereo not drawn)
IC50 (TC-71; MTT; 72 h): 8.93 nM

O=C(O)c1ccc(NCc2ccc(Br)cc2)cc1
IC50 (NCI-H69; resazurin; 72 h): > 100000 nM

CC(C)(C)c1cnc(CSc2cnc(NC(=O)C3CCN(C(=O)CCCCCCN4Cc5cc6c(cc5C4)C(=O)N(C4CCC(=O)NC4=O)C6=O)CC3)s2)o1 (stereo not drawn)
IC50 (TC-71; MTT; 72 h): 9.58 nM

O=C1CCCC2=C1C(c1c(C(=O)O)[nH]c3ccccc13)c1c(ccc3ccccc13)O2 (stereo not drawn)
IC50 (3T3-L1; MTT; 72 h): 24.1 µg/mL

CN1C(=O)CCC(N2C(=O)c3cc4c(cc3C2=O)CN(CCCCCCCC(=O)N2CCC(C(=O)Nc3ncc(SCc5ncc(C(C)(C)C)o5)s3)CC2)C4)C1=O (stereo not drawn)
IC50 (TC-71; MTT; 72 h): > 1000 nM

Cc1cc2c(C(N)=O)cccc2n1-c1nc2c(c(NCc3cccc(O)c3)n1)CCCN2
IC50 (RPMI-8226; ATP luminescence; 72 h): 300 nM

COc1cc(CNc2ccc(C(=O)O)cc2)ccc1O
IC50 (NCI-H69; resazurin; 72 h): > 100000 nM

CC(C)(C)c1cnc(CSc2cnc(NC(=O)C3CCN(C(=O)CCCCN4Cc5cc6c(cc5C4)C(=O)N(C4CCC(=O)NC4=O)C6=O)CC3)s2)o1 (stereo not drawn)
IC50 (TC-71; MTT; 72 h): 13 nM
